Compound activity: PubChem, Broad Institute
This is a sample that favours compounds with a hit; in the whole collection about 3.1% have one here.
T cruzi inh: blocks replication of Trypanosoma cruzi | T. cruzi beta-gal in NIH3T3, luminescence, 90 h | inhibition, % (test concentration not listed) | 1.4% of 300,000 active;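 active = mean inhibition across valid replicates above about 55%, limit read from the data; inconclusive = mean below that limit but half or more replicates reach it; inactive = mean below it, under half of replicates reach it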;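 also: signal also drops with host cell toxicity which is not excluded here; 0% = plate median of DMSO wells and 100% = zero luminescence signal; higher percent means less beta-gal luminescence so fewer parasites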
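System: mouse NIH/3T3 fibroblasts infected with β-gal-expressing T. cruzi Tulahuen C4 / Input: NIH/3T3 cells, 5,000 per well / Buffer or medium: Low-serum DMEM with 2% FBS / Probe or stimulus: 5000 reporter trypomastigotes per well / Schedule: ≥90 h infection period, 3 h prior cell attachment / Measured by: GalScreen luminescence, 60 min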
HIF act: HIF pathway transcriptional activation | U2OS HRE-luciferase reporter, luminescence; normalized: DMSO 0%, desferrioxamine 100% | activation, % at 7.5 µM (by protocol) | 0.32% of 300,000 active | AID 1910;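 active = mean activation of at least 10% of the iron chelator positive control signal, with at least half of replicates also reaching 10%; inconclusive = mean and replicate majority disagree about reaching 10%; inactive = mean and most replicates under 10%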
PolyA inhibitor: blocks polyadenylation in yeast reporter cells. S. cerevisiae SKY197-pL101 polyadenylation reporter, beta-gal luminescence; efflux-impaired pdr1/pdr3 knockout yeast; score 100 = 6 SD above DMSO. activity score, % at 12 µM. 0.02% of 300,000 active. AID 1875;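 active = lowest replicate activity score at least 50, where 100 means six control SD above control mean; inconclusive = lowest score under 50 but half or more replicates reach 50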;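 also: yeast exposed to compound for 9 h at 30 °C; higher score means more reporter readthrough which indicates perturbed polyadenylation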
CSC inhib: blocks cancer stem cells; inhibition, % at 7.5 µM; cancer stem cell-like cells viability, luminescence; 1.1% of 300,000 active; AID 2717; in the data active = inhibition above about 75%; inconclusive = no clear call, values can overlap the other calls; tested in HMLE shEcad cells
Calb FLC: C. albicans growth modulation with fluconazole. growth inhibition, % (test concentration not listed). C. albicans CaCi-2 + fluconazole, Alamar Blue growth, 48 h. AID 1979. 0.57% of 300,000 active;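 active = growth inhibition above about 58% in most replicates, limit read from the data, passing the limit was not always enough; inconclusive = exactly half the replicates above a set limit; inactive = most replicates below a set limit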;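 also: all wells also contain fluconazole at 8 µg/ml as a sub-toxic cotreatment; 0% = median of DMSO wells and 100% = median of geldanamycin control wells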
Beta apoptosis: blocks beta cell apoptosis | INS-1E cytokine-induced death, ATP luminescence, 48 h; percent of positive-control rescue, neutral wells zero | protection from apoptosis, % (test concentration not listed) | 0.8% of 300,000 active;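 active = Every replicate reaches about 75%, or at least half do and their mean reaches it too, limit read from the data; inconclusive = At least half of replicates reach the limit but their mean does not; inactive = Under half of replicates reach the limit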;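 also: 0% = cytokine-treated negative control wells and 100% = positive control rescue; higher means more ATP so stronger rescue from cytokine killing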
* = called active by the depositor; ? = inconclusive; nt = not tested or not shown.

SMILES	T cruzi inh	HIF act	PolyA inhibitor	CSC inhib	Calb FLC	Beta apoptosis
Cc1ccc2nc(-c3ccc(NC(=S)NC4CC(C)(C)NC(C)(C)C4)cc3)sc2c1	13.9	-6.9	-8.8	4.0	73.8*	-0.3
Cc1ccc2c(c1)C1CN(C)CCC1N2C(=S)NC(=O)c1ccc(Br)cc1 (stereo not drawn)	64.5*	-0.8	-13.8	15.8	?	24.2
CCOC(=O)c1ccc(-n2ccnc2)c(NC(=O)c2cccc(Br)c2)c1	62.6*	0.0	14.1	-1.6	-0.7	-0.3
Cc1ccc(S(=O)(=O)N2CCCN(C(C)c3nc4ccccc4c(=O)[nH]3)CC2)cc1 (stereo not drawn)	nt	nt	nt	9.3	nt	-2.4
CC(C)(C)C(=O)Cn1ncc(Br)c(Br)c1=O	61.3*	-7.6	5.4	nt	30.1	nt
Cc1ccc(COc2ccc(Br)cc2/C=N/O)cc1	17.0	4.0	-76.0	77.7*	-0.8	-10.1
O=C(Nc1ccccc1O)c1ccc(NC(=O)C2CC2)cc1	-15.9	57.8*	-6.2	15.3	-0.9	-0.3
Cc1ncsc1CCC(=O)N1CCCC(C(=O)c2cccc(Cl)c2)C1 (stereo not drawn)	12.9	-0.4	4.0	-2.2	6.2	-7.1
COc1cc(C2=CCN(C(C)=O)CC2)ccc1OC(C)=O	-11.5	-0.5	0.1	-12.6	-0.8	2.5
CCC(C)(NC(=O)c1ccc2c(c1)OCO2)C(=O)NC1CCCCC1 (stereo not drawn)	4.3	0.0	-6.5	-8.1	0.3	-4.5
Cc1ccc(C(=O)Nc2ccc3c(c2)CCC3)o1	6.7	1.2	?	11.4	14.8	7.9
COc1ccc(NC(=O)COC(=O)CNS(=O)(=O)c2ccc(F)c(F)c2F)cc1OC	-9.2	-0.3	0.2	nt	-2.3	nt
Cc1ccc(C(=O)N(C)c2ccc(OCC(=O)N3c4ccc(C)cc4C4CN(C)CCC43)cc2)cc1 (stereo not drawn)	67.6*	0.4	2.1	6.6	19.3	0.1
CCN(CC)CCCNC1=C(Cl)C(=O)c2ccccc2C1=O	79.1*	-6.5	-11.7	106.6*	-9.6	97.7*
CCN(CC)CCN(C(=O)c1ccc2c(c1)CCCC2)c1nc2ccc(F)cc2s1	54.7*	1.9	-4.8	17.8	-8.1	-1.9
Cc1cccc(NC(=O)CSCC(=O)Nc2cc(Cl)ccc2N2CCN(C)CC2)c1	58.8*	0.8	1.2	-2.9	-6.5	-3.5
Cc1ccc(S(=O)(=O)NCc2ccccc2)cc1C(=O)NC1CCCCC1	-3.0	-0.2	-18.8	3.8	7.2	0.6
Cc1c(C(=O)Nc2ccc(Cl)cc2)c2ccccn2c1C(=O)c1ccc([N+](=O)[O-])cc1	65.5*	0.0	-11.0	-3.1	27.4	0.4
CN(Cc1ccccc1)S(=O)(=O)c1ccc(C(=O)Nc2nnc(C3CC3)o2)cc1	37.4	-0.8	2.0	13.4	84.6*	5.5
Cc1cccc(N2CCN(Cc3nc(-c4cccc(Oc5ccccc5)c4)oc3C)CC2)n1	15.5	-0.1	-20.2	32.8	12.5	-4.2
COc1ccc(Cl)cc1NC(=O)CN(C)C(=O)c1n[nH]c2ccccc12	6.8	-0.5	-13.2	-4.2	0.9	3.4
O=S(=O)(c1ccc(Cl)cc1)N1CCC(n2cnc3cc(C(F)(F)F)ccc32)CC1	55.7*	-0.3	0.5	84.8*	19.3	10.0
COC(=O)[C@@H]1Cc2c([nH]c3ccccc23)C(C)(C)N1C(=O)CCl	62.7*	0.2	-8.0	10.8	1.9	-6.3
O=C(c1cc(-c2ccncc2)nc2ccccc12)N1CCN(c2ccccn2)CC1	60.1*	1.8	22.0	44.6	26.8	11.3
CC(C)(C)c1ccc(OCC(=O)N/N=C/c2cc(Br)ccc2OC(=O)c2ccco2)cc1	-22.4	0.1	7.5	100.6*	-3.6	4.1
C/C(=N/NC(=O)c1ccc(Br)o1)c1cccc(NC(=O)c2ccc(C)o2)c1	-24.4	1.9	-2.5	-0.5	14.8	-1.5
CC1CCN(C(=O)C2CCCN2S(=O)(=O)c2ccc(Cl)cc2)CC1 (stereo not drawn)	-10.5	-0.7	10.1	9.5	10.2	-2.5
Cn1nnnc1Sc1ncnc2scc(-c3ccccc3Cl)c12	nt	nt	nt	41.4	nt	-18.5
COc1ccc(OC)c(-c2cc(C(=O)NCCCn3ccnc3)no2)c1	-9.1	-0.1	-9.7	-11.9	?	12.2
CCN1CCN(c2cc(-c3ccccc3)nc3cc(-c4cccc(F)c4)nn23)CC1	36.2	-0.6	-16.8	?	35.6	8.0
